The record followed here is ChEMBL document CHEMBL1134032, “Rational design, synthesis, and biological evaluation of rigid pyrrolidone analogues as potential inhibitors of prostate cancer cell growth” (Bioorg Med Chem Lett, 2001).

Assay [1] deals with Protein kinase C gamma type (Homo sapiens, UniProt P05129). Nature of the assay: Inhibition of [3H]-phorbol 12,13-dibutyrate (PDBu) binding to human recombinant protein kinase C gamma. The gist of the method:
(§1)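 Competitive displacement of [3H]PDBu binding from recombinant human PKC isozymes (alpha, beta, gamma, delta, epsilon), each tested separately. Affinity is reported as Ki in nM.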

The target of assay [2] is Protein kinase C delta type (Homo sapiens, UniProt Q05655). The experiment in a line: Inhibition of [3H]-phorbol 12,13-dibutyrate (PDBu) binding to human recombinant protein kinase C delta. The essentials: as §1
In assay [3] the target is Protein kinase C beta type (Homo sapiens, UniProt P05771). The experiment in a line: Inhibition of [3H]-phorbol 12,13-dibutyrate (PDBu) binding to human recombinant protein kinase C beta. The gist of the method: as §1
Assay [4] deals with T1, Protein kinase C epsilon type (Homo sapiens, UniProt Q02156).
T1 sequence (Q02156 whole entry): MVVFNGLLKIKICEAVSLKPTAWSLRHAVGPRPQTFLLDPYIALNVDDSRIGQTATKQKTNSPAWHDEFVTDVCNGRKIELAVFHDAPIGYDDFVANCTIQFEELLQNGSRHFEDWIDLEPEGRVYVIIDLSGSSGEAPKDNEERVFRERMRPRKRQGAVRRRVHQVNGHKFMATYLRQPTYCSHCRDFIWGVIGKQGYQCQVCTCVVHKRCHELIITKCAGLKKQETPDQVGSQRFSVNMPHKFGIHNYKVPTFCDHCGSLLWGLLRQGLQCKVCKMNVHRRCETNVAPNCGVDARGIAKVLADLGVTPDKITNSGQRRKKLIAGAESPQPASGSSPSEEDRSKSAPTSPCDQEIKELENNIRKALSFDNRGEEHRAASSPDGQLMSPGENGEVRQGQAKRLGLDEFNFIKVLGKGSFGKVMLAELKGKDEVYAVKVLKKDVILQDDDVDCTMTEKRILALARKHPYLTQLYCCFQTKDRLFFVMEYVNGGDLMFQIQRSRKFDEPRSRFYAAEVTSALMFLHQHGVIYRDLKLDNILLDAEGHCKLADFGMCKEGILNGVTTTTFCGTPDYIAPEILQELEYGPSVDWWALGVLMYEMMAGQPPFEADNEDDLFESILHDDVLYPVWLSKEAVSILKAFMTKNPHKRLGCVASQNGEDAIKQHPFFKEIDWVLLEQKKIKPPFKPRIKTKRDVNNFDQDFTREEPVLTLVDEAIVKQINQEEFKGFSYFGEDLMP
The experiment in a line: Inhibition of [3H]-phorbol 12,13-dibutyrate (PDBu) binding to human recombinant protein kinase C epsilon. The gist of the method: as §1

Assay [5] concerns the target Protein kinase C alpha type (Homo sapiens, UniProt P17252). The experiment in a line: Inhibition of [3H]-phorbol 12,13-dibutyrate (PDBu) binding to human recombinant protein kinase C alpha. The essentials: as §1

Chain of Protein kinase C delta type (Q05655 whole entry): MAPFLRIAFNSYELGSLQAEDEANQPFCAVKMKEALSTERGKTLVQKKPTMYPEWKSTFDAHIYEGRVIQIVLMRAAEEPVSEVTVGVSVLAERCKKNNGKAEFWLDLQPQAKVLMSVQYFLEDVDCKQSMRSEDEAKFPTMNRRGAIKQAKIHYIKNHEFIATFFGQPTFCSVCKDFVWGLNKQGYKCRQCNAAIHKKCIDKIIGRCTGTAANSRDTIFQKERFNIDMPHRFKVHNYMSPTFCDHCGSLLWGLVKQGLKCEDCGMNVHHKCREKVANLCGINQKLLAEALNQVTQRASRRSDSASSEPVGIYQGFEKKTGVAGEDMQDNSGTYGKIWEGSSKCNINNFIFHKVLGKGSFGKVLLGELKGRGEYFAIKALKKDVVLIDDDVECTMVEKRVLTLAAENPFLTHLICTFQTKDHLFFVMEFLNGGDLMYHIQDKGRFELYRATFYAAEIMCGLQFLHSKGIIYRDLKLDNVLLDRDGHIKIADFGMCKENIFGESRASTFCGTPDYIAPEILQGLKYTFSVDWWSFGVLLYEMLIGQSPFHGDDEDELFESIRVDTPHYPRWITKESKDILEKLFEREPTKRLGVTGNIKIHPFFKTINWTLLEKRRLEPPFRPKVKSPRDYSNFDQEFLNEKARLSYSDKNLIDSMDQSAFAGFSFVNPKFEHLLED
Chain of Protein kinase C beta type (P05771 whole entry): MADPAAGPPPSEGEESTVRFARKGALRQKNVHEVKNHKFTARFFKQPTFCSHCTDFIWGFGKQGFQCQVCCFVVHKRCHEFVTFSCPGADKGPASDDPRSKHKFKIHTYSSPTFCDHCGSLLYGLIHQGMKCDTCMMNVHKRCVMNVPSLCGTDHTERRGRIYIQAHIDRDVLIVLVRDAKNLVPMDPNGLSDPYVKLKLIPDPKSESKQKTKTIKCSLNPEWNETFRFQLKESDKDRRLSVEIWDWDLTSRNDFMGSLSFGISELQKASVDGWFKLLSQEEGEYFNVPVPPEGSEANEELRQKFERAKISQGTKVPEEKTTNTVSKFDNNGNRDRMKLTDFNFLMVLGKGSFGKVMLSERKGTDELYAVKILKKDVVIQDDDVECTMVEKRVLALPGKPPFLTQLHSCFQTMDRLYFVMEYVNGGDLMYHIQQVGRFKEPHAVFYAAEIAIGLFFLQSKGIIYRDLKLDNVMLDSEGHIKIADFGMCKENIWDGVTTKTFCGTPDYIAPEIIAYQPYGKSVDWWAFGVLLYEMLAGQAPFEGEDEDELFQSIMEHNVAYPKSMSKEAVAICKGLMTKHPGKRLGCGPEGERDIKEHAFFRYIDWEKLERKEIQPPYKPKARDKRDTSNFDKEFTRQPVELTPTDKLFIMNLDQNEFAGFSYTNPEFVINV

One may read the Ki as the dissociation constant of the complex between target and ligand, obtained from inhibition or displacement. With `CCCCCCCCCCCCCC(=O)O[C@@H]1[C@@H](C)[C@@]2(O)[C@@H](C=C(CO)C[C@]3(O)C(=O)C(C)=C[C@@H]23)[C@@H]2C(C)(C)[C@]12OC(C)=O` [PHORBOL MYRISTATE ACETATE], the Ki in assay [1] came to 4.9 nM; in assay [2], 0.8 nM; in assay [3], 1.8 nM; in assay [4], 0.45 nM.

In the case of `CCCCCCCCC#Cc1ccc2c(c1)C[C@@H](CO)NC(=O)[C@H](C(C)C)N2C`, the Ki in assay [1] worked out at 43 nM; in assay [2], 114 nM; in assay [3], 70 nM; in assay [5], 23 nM; in assay [4] it was 40 nM.

Turning to `CCCCCCCCC#Cc1ccc2c(c1)[C@](C)(C(C)C)[C@H]1C(=O)N[C@H](CO)[C@@H]21`, the inhibition constant Ki came out at 279 nM in assay [1], 1630 nM in assay [2], 580 nM in assay [5] and 469 nM in assay [4].
